# Measured values reported in ChEMBL document CHEMBL1128506, “Synthesis and dopaminergic activity of pyridine analogs of 5-hydroxy-2-(di-n-propylamino)tetralin” (J Med Chem, 1995).
# How the values were obtained:
# [1] = molecular target: T1, D(2) dopamine receptor (Homo sapiens, UniProt P14416); assay: In vitro binding affinity is the ability to displace [3H]N-0437 from human Dopamine receptor D2 expressed in CHO-K1 cells; type: cell-based
# [2] = molecular target: T1, D(2) dopamine receptor; assay: In vitro binding affinity is the ability to displace [3H]spiperone from human Dopamine receptor D2 expressed in CHO-K1 cells; type: cell-based
# [3] = molecular target: T2, D(3) dopamine receptor (Homo sapiens, UniProt P35462); assay: In vitro binding affinity is the ability to displace [3H]spiperone from human Dopamine receptor D3 expressed in CHO-K1 cells.; type: cell-based
# [4] = system: Mus musculus; assay: Inhibition of locomotor activity(LMA) in mouse after ip administration of the compound.; type: functional
# Outline: (§1)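 Mice given compound ip, then tested immediately for 1 h in darkened cylindrical photobeam chambers. Activity expressed as percent inhibition relative to vehicle-treated animals.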
# [5] = system: Rattus norvegicus; assay: Percent reversal of the increase on DOPA levels in the striatum of GBL-treated rats administered ip with 10 mg/kg of compound.; type: functional; conditions: route intraperitoneal
# Outline: (§2)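 Male Long-Evans rats received compound 1 h before sacrifice. GBL (750 mg/kg ip) and the decarboxylase inhibitor NSD 1015 (100 mg/kg ip) were given 30 min before sacrifice. Striatal DOPA was measured by HPLC with electrochemical detection. Result reported as percent reversal of the GBL-induced DOPA increase, n = 4.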
# [6] = system: Rattus norvegicus; assay: Inhibition of locomotor activity(LMA) in rat after sc administration of the compound.
# [7] = molecular target: T2, D(3) dopamine receptor; assay: In vitro binding affinity is the ability to displace [3H]spiperone from human Dopamine receptor D3 expressed in CHO-K1 cells; type: cell-based
# Outline: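 CHO-K1 cells stably expressing human D3 receptor, grown in F-12 medium with 10% fetal bovine serum under humidified 5% CO2/95% air.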
# [8] = system: Rattus norvegicus; assay: Inhibition of locomotor activity(LMA) in rat after sc administration of the compound.; remark: listed apart in the source
# [9] = system: Mus musculus; assay: Inhibition of locomotor activity(LMA) in mouse after ip administration of the compound; type: functional; outline: as §1
# [10] = system: Rattus norvegicus; assay: Percent reversal of the increase on DOPA levels in the striatum of GBL-treated rats administered ip with 10 mg/kg of compound; type: functional; conditions: route intraperitoneal; outline: as §2
# T1 sequence (P14416 whole entry): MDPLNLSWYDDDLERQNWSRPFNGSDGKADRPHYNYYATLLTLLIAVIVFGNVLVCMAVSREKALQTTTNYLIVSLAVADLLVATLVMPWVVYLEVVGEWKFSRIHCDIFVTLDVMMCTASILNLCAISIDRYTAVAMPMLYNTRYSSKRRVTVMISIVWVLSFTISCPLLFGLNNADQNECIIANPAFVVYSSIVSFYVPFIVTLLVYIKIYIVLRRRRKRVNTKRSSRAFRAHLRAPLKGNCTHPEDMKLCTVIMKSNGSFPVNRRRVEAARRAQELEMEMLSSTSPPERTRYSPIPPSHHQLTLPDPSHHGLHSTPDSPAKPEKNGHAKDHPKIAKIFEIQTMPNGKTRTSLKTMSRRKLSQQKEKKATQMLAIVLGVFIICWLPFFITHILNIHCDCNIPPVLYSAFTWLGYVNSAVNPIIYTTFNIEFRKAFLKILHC
# T2 sequence (P35462 whole entry): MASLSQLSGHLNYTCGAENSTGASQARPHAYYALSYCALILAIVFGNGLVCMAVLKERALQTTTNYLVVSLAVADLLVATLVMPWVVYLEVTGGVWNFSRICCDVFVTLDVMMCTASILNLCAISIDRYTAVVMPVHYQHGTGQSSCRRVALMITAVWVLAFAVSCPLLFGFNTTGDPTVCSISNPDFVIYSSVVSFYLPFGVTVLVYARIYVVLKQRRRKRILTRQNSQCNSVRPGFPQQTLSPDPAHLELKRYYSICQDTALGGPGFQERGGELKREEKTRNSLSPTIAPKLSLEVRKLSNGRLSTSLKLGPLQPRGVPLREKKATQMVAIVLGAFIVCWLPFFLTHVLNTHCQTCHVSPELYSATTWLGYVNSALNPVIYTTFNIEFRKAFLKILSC
SMILES,Ki [1] [µM],Ki [2] [µM],Ki [7] [µM],Ki [3] [µM],ED50 [4] [mg/kg],Decrease [5] [%],ED50 [6] [mg/kg],Inhibition [8] [%],ED50 [9] [mg/kg],Decrease [10] [%]
CCCN(CCC)C1CCc2nc(OC)ccc2C1 (centres undefined),1.2,> 3.33,,0.158,> 30,62,,,,
CCCN(CCC)C1CCc2nc(N)ccc2C1 (centres undefined),0.005,0.0171,,0.00087,0.25,86,0.05,,,
CCCN(CCC)C1CCc2c(O)cccc2C1 (centres undefined) [5-OH-DPAT],,,,,0.01,70,0.004,,,
CCCN(CCC)C1CCc2cc(OC)ccc2C1 (centres undefined),3.94,> 10,,0.366,,,,,,
CCCN(CCC)C1CCc2nc(N)sc2C1 (centres undefined),0.057,0.462,0.0019,,,,,,> 30,88

# Now from value to molecule, other results behind:
Ki [1] [µM],Ki [2] [µM],Ki [7] [µM],SMILES,Ki [3] [µM],ED50 [4] [mg/kg],Decrease [5] [%],ED50 [6] [mg/kg],Inhibition [8] [%],ED50 [9] [mg/kg],Decrease [10] [%]
0.466,0.272,,CCCN(CCC)C1CCc2ncccc2C1 (centres undefined),0.00497,0.08,86,0.01,,,
0.523,> 3.33,0.036,CCCN(CCC)C1CCc2n[nH]cc2C1 (centres undefined),,0.64,91,,45,,
